Reference: ChEMBL document CHEMBL5724801, “EUbOPEN Chemogenomics Library - Multiplex” (2024)
“And” between values parts separate entries of the source, which are not always exact repeats. Equal entries are not always repeated.

Tests used:
Fibroblast = experiment: Multiplex assay against human fibroblast; assay type: toxicity, cell-based
Summary of the method: (§1)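 Live cells carried four stains from seeding: Hoechst33342, BioTracker Green Microtubule Cytoskeleton Dye, MitoTracker Red and Annexin V Alexa Fluor 680. They were imaged on a CQ1 microscope at 37°C and 5% CO2 after compound addition. Using CellPathfinder machine-learning gating, cells were split into Hoechst high-intensity objects or normal cells, normal cells into healthy, pyknosed or fragmented nuclei, and pyknosed cells into mitotic or apoptotic; tubulin, mitochondrial-mass and membrane-permeability phenotypes are per cents of healthy-nucleus cells.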

HEK-293T = experiment: Multiplex assay against HEK293T; assay type: toxicity, cell-based; conditions: human; summary of the method: as §1
[1] = 12 h, 1 µM, compound concentration 1 uM
[2] = 12 h, 10 µM, compound concentration 10 uM
[3] = 24 h, 1 µM, compound concentration 1 uM
[4] = 24 h, 10 µM, compound concentration 10 uM
[5] = 48 h, 1 µM, compound concentration 1 uM
[6] = 48 h, 10 µM, compound concentration 10 uM

Compound: N[C@](CC1c2ccccc2Oc2ccccc21)(C(=O)O)[C@H]1C[C@@H]1C(=O)O
- Population Apoptotic (%) (Fibroblast; [1]): 44% and 58%
- Population Fragmented Nuclei (%) (Fibroblast; [1]): 12% and 18%
- Population Healthy Nuclei (%) (Fibroblast; [1]): 73% and 59%
- Population Hoechst High Intensity Objects (%) (Fibroblast; [1]): 4% and 1%
- Population Membrane Permeable-Phenotype (%) (Fibroblast; [1]): 0% and 7%
- Population Mitochondria Different-Phenotype (%) (Fibroblast; [1]): 1%
- Population Mitotic Cells (%) (Fibroblast; [1]): 56% and 41%
- Population Normal (%) (Fibroblast; [1]): 95% and 98%
- Population Pyknosed Nuclei (%) (Fibroblast; [1]): 13% and 21%
- Population Tubulin-Different-Phenotype (%) (Fibroblast; [1]): 27% and 37%
- Total Cell Count (Fibroblast; [1]): 189 and 113
- Population Apoptotic (%) (Fibroblast; [2]): 50% and 26%
- Population Fragmented Nuclei (%) (Fibroblast; [2]): 13% and 20%
- Population Healthy Nuclei (%) (Fibroblast; [2]): 66% and 59%
- Population Hoechst High Intensity Objects (%) (Fibroblast; [2]): 1% and 7%
- Population Membrane Permeable-Phenotype (%) (Fibroblast; [2]): 2% and 0%
- Population Mitochondria Different-Phenotype (%) (Fibroblast; [2]): 2% and 7%
- Population Mitotic Cells (%) (Fibroblast; [2]): 50% and 73%
- Population Normal (%) (Fibroblast; [2]): 98% and 92%
- Population Pyknosed Nuclei (%) (Fibroblast; [2]): 20%
- Population Tubulin-Different-Phenotype (%) (Fibroblast; [2]): 22% and 33%
- Total Cell Count (Fibroblast; [2]): 203 and 119
- Population Apoptotic (%) (Fibroblast; [3]): 68% and 33%
- Population Fragmented Nuclei (%) (Fibroblast; [3]): 12% and 27%
- Population Healthy Nuclei (%) (Fibroblast; [3]): 73% and 49%
- Population Hoechst High Intensity Objects (%) (Fibroblast; [3]): 2% and 4%
- Population Membrane Permeable-Phenotype (%) (Fibroblast; [3]): 2% and 6%
- Population Mitochondria Different-Phenotype (%) (Fibroblast; [3]): 2% and 1%
- Population Mitotic Cells (%) (Fibroblast; [3]): 32% and 66%
- Population Normal (%) (Fibroblast; [3]): 97% and 95%
- Population Pyknosed Nuclei (%) (Fibroblast; [3]): 13% and 22%
- Population Tubulin-Different-Phenotype (%) (Fibroblast; [3]): 25% and 44%
- Total Cell Count (Fibroblast; [3]): 183 and 123
- Population Apoptotic (%) (Fibroblast; [4]): 57% and 35%
- Population Fragmented Nuclei (%) (Fibroblast; [4]): 10% and 18%
- Population Healthy Nuclei (%) (Fibroblast; [4]): 68% and 66%
- Population Hoechst High Intensity Objects (%) (Fibroblast; [4]): 1% and 2%
- Population Membrane Permeable-Phenotype (%) (Fibroblast; [4]): 1%
- Population Mitochondria Different-Phenotype (%) (Fibroblast; [4]): 3% and 4%
- Population Mitotic Cells (%) (Fibroblast; [4]): 42% and 64%
- Population Normal (%) (Fibroblast; [4]): 98% and 97%
- Population Pyknosed Nuclei (%) (Fibroblast; [4]): 20% and 15%
- Population Tubulin-Different-Phenotype (%) (Fibroblast; [4]): 30% and 34%
- Total Cell Count (Fibroblast; [4]): 193 and 113
- Population Apoptotic (%) (Fibroblast; [5]): 62% and 23%
- Population Fragmented Nuclei (%) (Fibroblast; [5]): 17% and 36%
- Population Healthy Nuclei (%) (Fibroblast; [5]): 68% and 48%
- Population Hoechst High Intensity Objects (%) (Fibroblast; [5]): 2% and 8%
- Population Membrane Permeable-Phenotype (%) (Fibroblast; [5]): 0% and 9%
- Population Mitochondria Different-Phenotype (%) (Fibroblast; [5]): 2% and 5%
- Population Mitotic Cells (%) (Fibroblast; [5]): 37% and 76%
- Population Normal (%) (Fibroblast; [5]): 97% and 91%
- Population Pyknosed Nuclei (%) (Fibroblast; [5]): 14%
- Population Tubulin-Different-Phenotype (%) (Fibroblast; [5]): 26% and 65%
- Total Cell Count (Fibroblast; [5]): 189 and 125
- Population Apoptotic (%) (Fibroblast; [6]): 45% and 27%
- Population Fragmented Nuclei (%) (Fibroblast; [6]): 14% and 27%
- Population Healthy Nuclei (%) (Fibroblast; [6]): 68% and 63%
- Population Hoechst High Intensity Objects (%) (Fibroblast; [6]): 5% and 3%
- Population Membrane Permeable-Phenotype (%) (Fibroblast; [6]): 1% and 2%
- Population Mitochondria Different-Phenotype (%) (Fibroblast; [6]): 2%
- Population Mitotic Cells (%) (Fibroblast; [6]): 54% and 72%
- Population Normal (%) (Fibroblast; [6]): 94% and 96%
- Population Pyknosed Nuclei (%) (Fibroblast; [6]): 16% and 9%
- Population Tubulin-Different-Phenotype (%) (Fibroblast; [6]): 32% and 28%
- Total Cell Count (Fibroblast; [6]): 198 and 115
- Population Apoptotic (%) (HEK-293T; [1]): 38% and 54%
- Population Fragmented Nuclei (%) (HEK-293T; [1]): 6% and 7%
- Population Healthy Nuclei (%) (HEK-293T; [1]): 83% and 79%
- Population Hoechst High Intensity Objects (%) (HEK-293T; [1]): 7% and 5%
- Population Membrane Permeable-Phenotype (%) (HEK-293T; [1]): 0%
- Population Mitochondria Different-Phenotype (%) (HEK-293T; [1]): 43% and 58%
- Population Mitotic Cells (%) (HEK-293T; [1]): 61% and 45%
- Population Normal (%) (HEK-293T; [1]): 92% and 94%
- Population Pyknosed Nuclei (%) (HEK-293T; [1]): 10% and 12%
- Population Tubulin-Different-Phenotype (%) (HEK-293T; [1]): 27% and 25%
- Total Cell Count (HEK-293T; [1]): 447 and 270
- Population Apoptotic (%) (HEK-293T; [2]): 32%
- Population Fragmented Nuclei (%) (HEK-293T; [2]): 9% and 4%
- Population Healthy Nuclei (%) (HEK-293T; [2]): 78% and 81%
- Population Hoechst High Intensity Objects (%) (HEK-293T; [2]): 8% and 7%
- Population Membrane Permeable-Phenotype (%) (HEK-293T; [2]): 0%
- Population Mitochondria Different-Phenotype (%) (HEK-293T; [2]): 40% and 66%
- Population Mitotic Cells (%) (HEK-293T; [2]): 67%
- Population Normal (%) (HEK-293T; [2]): 91% and 92%
- Population Pyknosed Nuclei (%) (HEK-293T; [2]): 12% and 13%
- Population Tubulin-Different-Phenotype (%) (HEK-293T; [2]): 23% and 31%
- Total Cell Count (HEK-293T; [2]): 381 and 382
- Population Apoptotic (%) (HEK-293T; [3]): 21% and 38%
- Population Fragmented Nuclei (%) (HEK-293T; [3]): 8% and 9%
- Population Healthy Nuclei (%) (HEK-293T; [3]): 81% and 84%
- Population Hoechst High Intensity Objects (%) (HEK-293T; [3]): 3% and 5%
- Population Membrane Permeable-Phenotype (%) (HEK-293T; [3]): 1% and 0%
- Population Mitochondria Different-Phenotype (%) (HEK-293T; [3]): 24% and 30%
- Population Mitotic Cells (%) (HEK-293T; [3]): 78% and 61%
- Population Normal (%) (HEK-293T; [3]): 96% and 94%
- Population Pyknosed Nuclei (%) (HEK-293T; [3]): 10% and 6%
- Population Tubulin-Different-Phenotype (%) (HEK-293T; [3]): 15% and 16%
- Total Cell Count (HEK-293T; [3]): 629 and 368
